Experimental data reported in ChEMBL document CHEMBL1148401, “Synthesis and structure-activity relationships of novel arylpiperazines as potent and selective agonists of the melanocortin subtype-4 receptor” (J Med Chem, 2004).

What was measured:
Melanocortin receptor 4 [1] = target: T1, Melanocortin receptor 4 (Homo sapiens, UniProt P32245); assay: Agonistic potency towards human melanocortin 4 receptor, determined by 50% maximum cAMP release; format: functional
Method in brief: (§1)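 HEK293 cells stably expressing human MC3 or MC4 receptor, suspended in HBSS/0.1% BSA/10 mM HEPES at 1 × 10⁶ cells/mL. Compound serial dilutions 10 µM to 0.1 nM; NDP-α-MSH control agonist 100 nM to 1 pM. 20 min at 37 °C, quenched with sodium acetate/Triton X-100. cAMP by SPA competition with ¹²⁵I-cAMP, 12 h. EC50 at 50% maximal cAMP release, n = 2, ± SEM.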

Melanocortin receptor 4 [2] = target: T1, Melanocortin receptor 4; assay: Binding affinity towards human melanocortin 4 receptor using [125I]NDP-alpha-MSH as a radioligand in HEK293 cells; format: cell-based
Method in brief: (§2)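 Membranes from HEK293 cells stably expressing human MC1, MC3, MC4 or MC5 receptor, 0.5-5.0 µg protein, with 100 pM ¹²⁵I-NDP-α-MSH and WGA SPA beads. Buffer 25 mM HEPES pH 7.5, 10 mM CaCl₂, 0.3% BSA. Compound 30 µM to 300 pM. 10 h at room temperature, scintillation counting. Four-parameter logistic IC50 converted to Ki by Cheng-Prusoff; n = 2 or 4, ± SEM.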

Melanocortin receptor 3 [3] = target: T2, Melanocortin receptor 3 (Homo sapiens, UniProt P41968); assay: Agonistic potency towards human Melanocortin 3 receptor (MC3R) was determined by 50% maximum cAMP release; format: functional; method in brief: as §1
T2 sequence (P41968 whole entry): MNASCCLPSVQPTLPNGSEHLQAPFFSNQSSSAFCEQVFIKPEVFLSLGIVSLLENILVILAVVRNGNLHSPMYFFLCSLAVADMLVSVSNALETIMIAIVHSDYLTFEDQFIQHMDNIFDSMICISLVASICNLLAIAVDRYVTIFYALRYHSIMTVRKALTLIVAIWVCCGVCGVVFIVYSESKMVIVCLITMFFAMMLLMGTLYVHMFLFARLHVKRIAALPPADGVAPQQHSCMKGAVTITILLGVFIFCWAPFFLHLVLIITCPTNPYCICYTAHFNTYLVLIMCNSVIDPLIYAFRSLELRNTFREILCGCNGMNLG

[4] = Volume distribution in fischer rats at 5 mg/kg dose, administered intravenously; format: ADME, organism-based; parameters: dose 5 mg/kg, route intravenous; conditions: rat, in vivo, iv, read-out: Volume distribution
Method in brief: (§3)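 Fischer 344 rats, n = 3 per route: 5 mg/kg iv, or 30 mg/kg by gavage in 10% acacia. Retro-orbital blood into heparinized syringes at 0.5, 1, 2, 6 h after oral dosing and 0.083, 1, 2, 4, 6, 8, 24 h after iv dosing. Plasma stored at -70 °C and quantified by electrospray LC/MS/MS against standards by least-squares regression.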

[5] = Tmax in fischer rats at 30 mg/kg dose, administered orally; conditions: rat, in vivo, po
[6] = target: Melanocyte-stimulating hormone receptor (Homo sapiens, UniProt Q01726); assay: Binding affinity towards human Melanocortin 1 receptor (MC1R) using [125I]NDP-alpha-MSH as a radioligand in membranes of HEK 293 cells; format: cell membranes, HEK293; method in brief: as §2
Chain of Melanocyte-stimulating hormone receptor (Q01726 whole entry): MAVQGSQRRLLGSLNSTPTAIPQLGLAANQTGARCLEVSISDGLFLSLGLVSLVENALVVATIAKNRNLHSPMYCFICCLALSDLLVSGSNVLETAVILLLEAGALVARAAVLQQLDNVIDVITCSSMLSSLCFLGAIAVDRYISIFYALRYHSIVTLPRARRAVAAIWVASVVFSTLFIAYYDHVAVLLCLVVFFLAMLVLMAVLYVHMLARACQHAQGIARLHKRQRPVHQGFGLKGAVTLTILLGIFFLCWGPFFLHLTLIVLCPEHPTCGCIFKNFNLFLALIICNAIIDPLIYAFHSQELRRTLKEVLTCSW

[7] = Half-life in fischer rats at 5 mg/kg dose, administered intravenously; format: ADME, organism-based; parameters: dose 5 mg/kg, route intravenous; conditions: rat, in vivo, iv; method in brief: as §3
[8] = Clearance in fischer rats at 5 mg/kg dose, administered intravenously; format: ADME, organism-based; parameters: dose 5 mg/kg, route intravenous; conditions: rat, in vivo, iv; method in brief: as §3
Melanocortin receptor 3 [9] = target: T2, Melanocortin receptor 3; assay: Binding affinity towards human Melanocortin 3 receptor (MC3R) using [125I]NDP-alpha-MSH as a radioligand in membranes of HEK 293 cells; format: cell membranes, HEK293; method in brief: as §2
Melanocortin receptor 5 = Melanocortin receptor 5 (Homo sapiens, UniProt P33032); assay: Binding affinity towards human Melanocortin 5 receptor (MC5R) using [125I]NDP-alpha-MSH as a radioligand in membranes of HEK 293 cells; format: cell membranes, HEK293; method in brief: as §2
Chain of Melanocortin receptor 5 (P33032 whole entry): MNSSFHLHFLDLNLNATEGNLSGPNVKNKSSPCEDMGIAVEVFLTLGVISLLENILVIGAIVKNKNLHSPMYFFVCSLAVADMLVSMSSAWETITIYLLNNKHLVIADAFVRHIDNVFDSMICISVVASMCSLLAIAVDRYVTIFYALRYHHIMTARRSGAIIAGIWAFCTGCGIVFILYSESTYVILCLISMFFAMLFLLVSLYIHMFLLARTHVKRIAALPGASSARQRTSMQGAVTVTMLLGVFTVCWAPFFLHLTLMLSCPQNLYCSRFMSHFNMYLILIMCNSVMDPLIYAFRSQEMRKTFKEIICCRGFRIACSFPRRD

[10] = Oral bioavailability in fischer rats at 30 mg/kg dose, administered perorally; format: ADME, organism-based; conditions: rat, in vivo, read-out: Bioavailabiility; method in brief: as §3

T1 sequence (P32245 whole entry): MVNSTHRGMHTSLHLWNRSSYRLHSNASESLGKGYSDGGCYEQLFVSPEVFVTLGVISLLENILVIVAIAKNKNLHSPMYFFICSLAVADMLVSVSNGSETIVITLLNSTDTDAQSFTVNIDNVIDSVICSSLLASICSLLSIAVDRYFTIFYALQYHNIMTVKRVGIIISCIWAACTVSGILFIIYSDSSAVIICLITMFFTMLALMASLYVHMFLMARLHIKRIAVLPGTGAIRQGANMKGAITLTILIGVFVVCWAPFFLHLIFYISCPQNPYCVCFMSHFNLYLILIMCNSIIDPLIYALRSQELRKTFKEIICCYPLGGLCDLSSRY

Row | EC50 (Melanocortin receptor 4 [1]) [nM] | Ki (Melanocortin receptor 4 [2]) [nM] | also measured | Structure (SMILES)
1 | 150 | 640 | – | O=C(N[C@H](Cc1ccc(Cl)cc1)C(=O)N1CCN(c2ccccc2OCc2ccccc2)CC1)[C@H]1Cc2ccccc2CN1
2 | 98 | 230 | – | CN(C)CCOc1ccccc1N1CCN(C(=O)[C@@H](Cc2ccc(Cl)cc2)NC(=O)[C@H]2Cc3ccccc3CN2)CC1
3 | 21 | 140 | – | Cc1nccn1Cc1ccccc1N1CCN(C(=O)[C@@H](Cc2ccc(Cl)cc2)NC(=O)[C@H]2Cc3ccccc3CN2)CC1
4 | 93 | 460 | – | CC(C)Oc1ccccc1N1CCN(C(=O)[C@@H](Cc2ccc(Cl)cc2)NC(=O)[C@H]2Cc3ccccc3CN2)CC1
5 | 200 | 1700 | – | Nc1ccccc1N1CCN(C(=O)[C@@H](Cc2ccc(Cl)cc2)NC(=O)[C@H]2Cc3ccccc3CN2)CC1
6 | 400 | 640 | – | O=C(N[C@H](Cc1ccc(Cl)cc1)C(=O)N1CCN(c2ccccc2Oc2ccccc2)CC1)[C@H]1Cc2ccccc2CN1
7 | 71 | 1100 | – | COc1ccccc1N1CCN(C(=O)[C@@H](Cc2ccc(Cl)cc2)NC(=O)[C@H]2Cc3ccccc3CN2)CC1
8 | 210 | 2400 | – | O=C(N[C@H](Cc1ccc(Cl)cc1)C(=O)N1CCN(c2ccccc2[N+](=O)[O-])CC1)[C@H]1Cc2ccccc2CN1
9 | 16 | 220 | EC50 (Melanocortin receptor 3 [3]): 2000 nM; Vd [4]: 4.5 L/kg; Tmax [5]: 3 h; Ki [6]: 12000 nM; half-life [7]: 1.7 h; clearance [8]: 43 mL/min/kg; Ki (Melanocortin receptor 3 [9]): 8800 nM; Ki (Melanocortin receptor 5): 1200 nM; bioavailability [10]: 30% | CS(=O)(=O)Nc1ccccc1N1CCN(C(=O)[C@@H](Cc2ccc(Cl)cc2)NC(=O)[C@H]2Cc3ccccc3CN2)CC1
10 | 1300 | 1700 | – | Cc1ccccc1N1CCN(C(=O)[C@@H](Cc2ccc(Cl)cc2)NC(=O)[C@H]2Cc3ccccc3CN2)CC1
11 | 8 | 35 | – | CCCN(CCC)Cc1ccccc1N1CCN(C(=O)[C@@H](Cc2ccc(Cl)cc2)NC(=O)[C@H]2Cc3ccccc3CN2)CC1
12 | 7 | 60 | EC50 (Melanocortin receptor 3 [3]): 1800 nM; Ki [6]: > 20000 nM; Ki (Melanocortin receptor 3 [9]): 7000 nM; Ki (Melanocortin receptor 5): 1400 nM | CN(C)Cc1ccccc1N1CCN(C(=O)[C@@H](Cc2ccc(Cl)cc2)NC(=O)[C@H]2Cc3ccccc3CN2)CC1
13 | 37 | 27 | – | O=C(N[C@H](Cc1ccc(Cl)cc1)C(=O)N1CCN(c2ccccc2CN2CCCCC2)CC1)[C@H]1Cc2ccccc2CN1
14 | 39 | 24 | – | O=C(N[C@H](Cc1ccc(Cl)cc1)C(=O)N1CCN(c2ccccc2CN2CCCC2)CC1)[C@H]1Cc2ccccc2CN1
15 | 44 | 340 | – | C[C@@H](O)c1ccccc1N1CCN(C(=O)[C@@H](Cc2ccc(Cl)cc2)NC(=O)[C@H]2Cc3ccccc3CN2)CC1
16 | 34 | 350 | – | C[C@H](O)c1ccccc1N1CCN(C(=O)[C@@H](Cc2ccc(Cl)cc2)NC(=O)[C@H]2Cc3ccccc3CN2)CC1
17 | 360 | 6600 | – | O=C(N[C@H](Cc1ccc(Cl)cc1)C(=O)N1CCN(c2ccccc2)CC1)[C@H]1Cc2ccccc2CN1
18 | 490 | 1900 | – | O=C(N[C@H](Cc1ccc(Cl)cc1)C(=O)N1CCN(c2ccccc2O)CC1)[C@H]1Cc2ccccc2CN1
19 | 110 | 720 | – | CC(C)c1ccccc1N1CCN(C(=O)[C@@H](Cc2ccc(Cl)cc2)NC(=O)[C@H]2Cc3ccccc3CN2)CC1
20 | 140 | 530 | – | Cn1ccnc1COc1ccccc1N1CCN(C(=O)[C@@H](Cc2ccc(Cl)cc2)NC(=O)[C@H]2Cc3ccccc3CN2)CC1
21 | 145 | 1300 | – | CCc1ccccc1N1CCN(C(=O)[C@@H](Cc2ccc(Cl)cc2)NC(=O)[C@H]2Cc3ccccc3CN2)CC1
22 | 44 | 170 | – | Cn1ccnc1Cc1ccccc1N1CCN(C(=O)[C@@H](Cc2ccc(Cl)cc2)NC(=O)[C@H]2Cc3ccccc3CN2)CC1
23 | 48 | 210 | – | CS(=O)(=O)NCc1ccccc1N1CCN(C(=O)[C@@H](Cc2ccc(Cl)cc2)NC(=O)[C@H]2Cc3ccccc3CN2)CC1
24 | 150 | 630 | – | O=C(N[C@H](Cc1ccc(Cl)cc1)C(=O)N1CCN(c2ccccc2CO)CC1)[C@H]1Cc2ccccc2CN1
25 | 14 | 110 | EC50 (Melanocortin receptor 3 [3]): 1600 nM; Ki [6]: 4000 nM; Ki (Melanocortin receptor 3 [9]): 3600 nM; Ki (Melanocortin receptor 5): 700 nM | O=C(N[C@H](Cc1ccc(Cl)cc1)C(=O)N1CCN(c2ccccc2Cn2ccnc2)CC1)[C@H]1Cc2ccccc2CN1
26 | 44 | 1100 | – | CN(C)c1ccccc1N1CCN(C(=O)[C@@H](Cc2ccc(Cl)cc2)NC(=O)[C@H]2Cc3ccccc3CN2)CC1
27 | 40 | 570 | – | CCOc1ccccc1N1CCN(C(=O)[C@@H](Cc2ccc(Cl)cc2)NC(=O)[C@H]2Cc3ccccc3CN2)CC1
28 | 14 | 34 | – | CCN(CC)Cc1ccccc1N1CCN(C(=O)[C@@H](Cc2ccc(Cl)cc2)NC(=O)[C@H]2Cc3ccccc3CN2)CC1
